Published values pooled from the literature.
Protocols differ between the studies behind these lines.
Target: Serine/threonine-protein kinase mTOR (MTOR, Homo sapiens, UniProt P42345)

Structure (SMILES)	effect on	technique	tested at	remaining binding [%]
O=C(c1ccc(Nc2nccc(-c3cc4ccccc4s3)n2)cc1)N1CCC(N2CCCC2)CC1	binding	competition with immobilised ligand	1 µM	100
CN(C)c1nccc(-c2cnc3ncccn23)n1	binding	–	1 µM	79
c1cncc(-c2cccc(Nc3nccc(NC4CCCCC4)n3)c2)c1	binding	competition with immobilised ligand	10 µM	94
CNC(=O)Nc1ccc2c(c1)CC[C@@]21OC(=O)N(CC(=O)N(Cc2ccc(F)cc2)[C@@H](C)C(F)(F)F)C1=O	cell-free assay	competition with immobilised ligand	1 µM	92
C[C@H]1CCN(c2nccc(-c3cnn4ncccc34)n2)C1	binding	–	1 µM	100
O=C(Nc1c[nH]nc1C(=O)NC1CCNCC1)c1cc(F)cc(F)c1	binding	competition with immobilised ligand	1 µM	100
O=C(NCCCN1CCOCC1)c1ccc(Nc2ncc(Cl)c(-c3ccc(Cl)s3)n2)cc1	binding	competition with immobilised ligand	1 µM	94
FC(F)(F)Oc1cccc(-c2cnc3ccc(-c4ccncc4)nn23)c1	cell-free assay	competition with immobilised ligand	5 µM	42
CN(CCCC(F)(F)F)c1nccc(-c2cnn3ncccc23)n1	binding	–	1 µM	95
CNC(=O)[C@@H]1CC[C@@H](n2c(-c3ccc4cnccc4c3)nc3ccc(C(=O)NCc4cccc(C(N)=O)c4)cc32)C1	binding	competition with immobilised ligand	1 µM	66
F[C@@H]1CCN(c2nccc(-c3cnn4ncccc34)n2)C1	binding	–	1 µM	77
COc1cc(-c2cn(C3CCc4ccccc4N(CC(F)(F)F)C3=O)nn2)ccc1-n1ccc(C)n1 (stereo not drawn)	cell-free assay	competition with immobilised ligand	1 µM	100
Cc1cnc(Nc2ccc(C(=O)N3CCC(N4CCCC4)CC3)cc2)nc1-c1cc2ccccc2s1	binding	competition with immobilised ligand	1 µM	85
CN(C)c1ncnc(-c2ccc3nc(Nc4cc(CN5CCN(C(=O)CC(F)(F)F)CC5)ccn4)[nH]c3c2)c1Cl	cell-free assay	competition with immobilised ligand	1 µM	100
COc1cnc(Nc2cccc(S(N)(=O)=O)c2)nc1N1CCN(c2ccccc2)CC1	binding	competition with immobilised ligand	1 µM	93
O=C(O)c1cc(-c2ccc(C3CCNCC3)cc2)c2ccc(-c3ccc(C(F)(F)F)cc3)cc2c1	cell-free assay	competition with immobilised ligand	1 µM	90
CN(C)c1ncc(F)c(-c2cnn3ncccc23)n1	binding	–	1 µM	100
O=C(NCc1ncc(C(F)(F)F)cc1Cl)c1ccc2c(c1)C1(CCS(=O)(=O)CC1)[C@@H](C1CC1)N2S(=O)(=O)c1ccc(F)cc1	cell-free assay	competition with immobilised ligand	1 µM	92
C[C@@H](c1ccc(-n2cnc3c(N)ncnc32)cc1)N1CCc2nn(C)c(Cc3ccccc3)c2C1=O	binding	competition with immobilised ligand	0.1 µM	83
c1ccc(N2CCN(Cc3nc4ccccc4[nH]3)CC2)nc1	cell-free assay	competition with immobilised ligand	1 µM	100
COc1ccnn2ncc(-c3ccnc(N(C)C)n3)c12	binding	–	1 µM	95
